According to ChEMBL document CHEMBL3797085, “Structure-Based Design and Synthesis of Novel Inhibitors Targeting HDAC8 from Schistosoma mansoni for the Treatment of Schistosomiasis” (J Med Chem, 2016):
Activity calls are given as the source filed them. The calls are words filed in the database; no cut-off is given here.

Key:
Histone deacetylase 1 [1] = target: T1, Histone deacetylase 1 (Homo sapiens, UniProt Q13547); assay: Inhibition of recombinant human HDAC1 using Cbz-(Ac)Lys-AMC as substrate at 10 uM preincubated for 90 mins followed by trypsin addition measured after 20 mins by fluorescence assay relative to control
Schistosoma mansoni [2] = assay: Antiparasitic activity against schistosomula stage of Schistosoma mansoni assessed as parasite viability at 10 uM after 48 hrs by Alamar Blue assay relative to control; format: functional
Procedure, shortened: (§1)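 Mechanically transformed S. mansoni schistosomula, 100 per well, in Medium 199 with 10% FCS, penicillin, streptomycin and rifampicin, held 3 h at 37°C/5% CO2 before use. […] Resazurin added at 48 h; fluorescence (ex 530/em 590 nm) read 24 h later, corrected for drug-medium background. Ethanol-killed larvae as dead control. Triplicate wells, two biological replicates.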

Histone deacetylase 8 [3] = target: T2, Histone deacetylase 8 (Homo sapiens, UniProt Q9BY41); assay: Inhibition of recombinant human HDAC8 using Fluor de Lys as substrate preincubated for 90 mins followed by BML-KI176 addition measured after 45 mins by fluorescence assay; settings: read-out: IC50
T2 sequence (Q9BY41 whole entry): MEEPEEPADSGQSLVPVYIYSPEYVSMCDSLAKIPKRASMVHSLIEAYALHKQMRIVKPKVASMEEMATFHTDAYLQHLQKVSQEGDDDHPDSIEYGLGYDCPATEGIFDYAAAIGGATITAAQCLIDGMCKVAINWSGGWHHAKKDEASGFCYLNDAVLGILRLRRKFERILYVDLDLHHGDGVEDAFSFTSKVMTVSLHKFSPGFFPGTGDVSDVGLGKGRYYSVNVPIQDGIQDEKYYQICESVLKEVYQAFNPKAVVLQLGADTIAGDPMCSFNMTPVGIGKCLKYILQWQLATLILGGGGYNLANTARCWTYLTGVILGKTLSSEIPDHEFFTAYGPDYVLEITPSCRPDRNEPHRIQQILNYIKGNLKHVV

Histone deacetylase 8 [4] = target: T3, Histone deacetylase 8 (Schistosoma mansoni, UniProt A5H660); assay: Inhibition of recombinant Schistosoma mansoni HDAC8 expressed in Escherichia coli using Fluor de Lys as substrate preincubated for 90 mins followed by BML-KI176 addition measured after 45 mins by fluorescence assay; settings: read-out: IC50
T3 sequence (A5H660 whole entry): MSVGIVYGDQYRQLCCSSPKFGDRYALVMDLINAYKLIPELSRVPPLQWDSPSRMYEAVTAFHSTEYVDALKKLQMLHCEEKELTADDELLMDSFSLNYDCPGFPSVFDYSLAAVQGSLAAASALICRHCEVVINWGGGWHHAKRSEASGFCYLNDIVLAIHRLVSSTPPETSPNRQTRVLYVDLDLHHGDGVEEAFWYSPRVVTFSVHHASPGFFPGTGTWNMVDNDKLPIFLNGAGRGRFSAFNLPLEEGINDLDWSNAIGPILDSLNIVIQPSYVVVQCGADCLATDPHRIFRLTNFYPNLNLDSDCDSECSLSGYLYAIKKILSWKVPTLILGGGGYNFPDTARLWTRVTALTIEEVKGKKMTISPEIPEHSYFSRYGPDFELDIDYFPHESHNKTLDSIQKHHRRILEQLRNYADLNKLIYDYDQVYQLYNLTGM
Procedure, shortened: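 smHDAC8 produced in E. coli. Fluor de Lys kit: compound, Fluor de Lys-HDAC8 substrate (50 µM) and enzyme incubated 90 min at 37°C, then Developer II for 45 min at 30°C. Reaction stopped with trichostatin A (2 µM). Fluorescence read at ex 390/em 460 nm. IC50 given as mean ± S.E.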

[5] = Cytotoxicity against HEK293 cells assessed as cell viability at 50 uM after 24 hrs by Alamar Blue assay relative to control; format: cell-based; settings: human, read-out: Activity
Procedure, shortened: (§2)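 AlamarBlue added after 24 h, incubated a further 21 h; resorufin fluorescence ex 560/em 590 nm. Triplicates; viability relative to untreated cells; daunorubicin positive control.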

Schistosoma mansoni [6] = assay: Antiparasitic activity against schistosomula stage of Schistosoma mansoni assessed as parasite viability after 48 hrs by Alamar Blue assay; format: functional, organism-based; procedure, shortened: as §1
Histone deacetylase 1 [7] = target: T1, Histone deacetylase 1; assay: Inhibition of recombinant human HDAC1 using Cbz-(Ac)Lys-AMC as substrate preincubated for 90 mins followed by trypsin addition measured after 20 mins by fluorescence assay; settings: read-out: IC50
Schistosoma mansoni [8] = assay: Antiparasitic activity against schistosomula stage of Schistosoma mansoni assessed as parasite viability at 20 uM after 48 hrs by Alamar Blue assay relative to control; format: functional; procedure, shortened: as §1
[9] = target: T4, Protein deacetylase HDAC6 (Homo sapiens, UniProt Q9UBN7); assay: Inhibition of recombinant human HDAC6 using Cbz-(Ac)Lys-AMC as substrate preincubated for 90 mins followed by trypsin addition measured after 20 mins by fluorescence assay; settings: read-out: IC50
T4 sequence (Q9UBN7 whole entry): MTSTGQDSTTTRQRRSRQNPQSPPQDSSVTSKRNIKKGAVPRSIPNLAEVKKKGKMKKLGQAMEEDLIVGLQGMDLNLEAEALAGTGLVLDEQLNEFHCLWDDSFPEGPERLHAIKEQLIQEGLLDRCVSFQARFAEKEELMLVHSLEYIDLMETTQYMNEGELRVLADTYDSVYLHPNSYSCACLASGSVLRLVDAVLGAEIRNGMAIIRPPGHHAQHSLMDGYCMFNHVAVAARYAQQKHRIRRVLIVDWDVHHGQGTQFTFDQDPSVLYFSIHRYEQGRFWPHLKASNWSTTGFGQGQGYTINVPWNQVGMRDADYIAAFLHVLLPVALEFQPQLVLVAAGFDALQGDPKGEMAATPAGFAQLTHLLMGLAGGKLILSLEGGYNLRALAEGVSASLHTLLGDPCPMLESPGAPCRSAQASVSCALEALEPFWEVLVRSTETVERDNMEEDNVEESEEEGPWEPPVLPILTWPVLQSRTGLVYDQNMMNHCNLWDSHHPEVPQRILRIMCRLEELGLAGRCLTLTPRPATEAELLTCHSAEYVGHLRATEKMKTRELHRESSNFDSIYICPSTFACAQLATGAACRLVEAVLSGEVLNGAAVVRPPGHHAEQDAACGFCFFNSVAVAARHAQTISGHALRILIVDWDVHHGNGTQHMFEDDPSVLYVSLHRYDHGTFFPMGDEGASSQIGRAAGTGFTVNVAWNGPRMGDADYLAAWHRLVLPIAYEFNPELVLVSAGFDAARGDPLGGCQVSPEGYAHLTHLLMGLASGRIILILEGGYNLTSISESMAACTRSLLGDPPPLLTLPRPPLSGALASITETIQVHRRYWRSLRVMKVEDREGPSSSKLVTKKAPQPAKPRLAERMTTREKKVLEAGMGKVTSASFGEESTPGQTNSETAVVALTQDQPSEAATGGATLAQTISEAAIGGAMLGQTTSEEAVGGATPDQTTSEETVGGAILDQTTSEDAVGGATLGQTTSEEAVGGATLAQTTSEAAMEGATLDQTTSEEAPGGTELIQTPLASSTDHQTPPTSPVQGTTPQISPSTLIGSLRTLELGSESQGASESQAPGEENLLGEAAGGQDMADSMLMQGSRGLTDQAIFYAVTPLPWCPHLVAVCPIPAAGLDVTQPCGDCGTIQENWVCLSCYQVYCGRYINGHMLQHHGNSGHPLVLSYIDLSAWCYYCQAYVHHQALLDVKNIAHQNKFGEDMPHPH

Schistosoma mansoni [10] = assay: Antiparasitic activity against schistosomula stage of Schistosoma mansoni assessed as parasite viability at 20 uM after 1 to 2 days by microscopy; format: functional, organism-based
Procedure, shortened: (§3)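 Microscopy viability: 2,000 schistosomula per well in M199 (10 mM HEPES, pH 7.4, supplemented), 37°C, 5% CO2; inhibitor at 10 or 20 µM in DMSO, medium refreshed daily, up to 5 days. Dead larvae scored by granular appearance, tegumental defects and lack of motility; ≥300 larvae per time point; % viable larvae. Three biological replicates in duplicate.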

HEK293 = assay: Cytotoxicity against HEK293 cells assessed as cell viability after 24 hrs by Alamar Blue assay; format: cell-based; settings: Homo sapiens, HEK293, 24 h; procedure, shortened: as §2
Schistosoma mansoni [11] = assay: Antiparasitic activity against adult Schistosoma mansoni assessed as reduction in egg lying at 10 uM after 5 days by microscopy relative to control; format: functional, organism-based
Procedure, shortened: (§4)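 Adult worm pairs perfused from infected hamsters; ten pairs per well in 2 mL M199 (pH 7.4, 10 mM HEPES, supplemented as for schistosomula), 37°C, 5% CO2. Cultured 5 days before adding inhibitors in DMSO; medium and inhibitor refreshed daily. Eggs in recovered, centrifuged medium counted by microscopy. Two biological replicates in triplicate.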

Schistosoma mansoni [12] = assay: Antiparasitic activity against adult Schistosoma mansoni assessed as separation of male and female worm pairs at 20 uM after 5 days by microscopy relative to control; format: functional
Procedure, shortened: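 Hamster-perfused worm pairs, ten per well in 2 mL buffered supplemented M199 (10 mM HEPES, pH 7.4), 37°C, 5% CO2, pre-cultured 5 days, then inhibitor in DMSO at 10 or 20 µM; medium and compound renewed daily. Pairs still coupled counted daily by microscopy for up to 5 days. Two biological replicates in triplicate.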

Schistosoma mansoni [13] = assay: Antiparasitic activity against schistosomula stage of Schistosoma mansoni assessed as parasite viability at 10 to 20 uM after 5 days by microscopy relative to control; format: functional, organism-based; procedure, shortened: as §3
Schistosoma mansoni [14] = assay: Antiparasitic activity against adult Schistosoma mansoni assessed as reduction in egg lying at 20 uM after 5 days by microscopy relative to control; format: functional; set-up: scale not given: the % may be the effect or the level left; procedure, shortened: as §4
Schistosoma mansoni [15] = assay: Antiparasitic activity against schistosomula stage of Schistosoma mansoni assessed as parasite viability at 10 uM measured within 2 days by microscopy; format: functional, organism-based; procedure, shortened: as §3

T1 sequence (Q13547 whole entry): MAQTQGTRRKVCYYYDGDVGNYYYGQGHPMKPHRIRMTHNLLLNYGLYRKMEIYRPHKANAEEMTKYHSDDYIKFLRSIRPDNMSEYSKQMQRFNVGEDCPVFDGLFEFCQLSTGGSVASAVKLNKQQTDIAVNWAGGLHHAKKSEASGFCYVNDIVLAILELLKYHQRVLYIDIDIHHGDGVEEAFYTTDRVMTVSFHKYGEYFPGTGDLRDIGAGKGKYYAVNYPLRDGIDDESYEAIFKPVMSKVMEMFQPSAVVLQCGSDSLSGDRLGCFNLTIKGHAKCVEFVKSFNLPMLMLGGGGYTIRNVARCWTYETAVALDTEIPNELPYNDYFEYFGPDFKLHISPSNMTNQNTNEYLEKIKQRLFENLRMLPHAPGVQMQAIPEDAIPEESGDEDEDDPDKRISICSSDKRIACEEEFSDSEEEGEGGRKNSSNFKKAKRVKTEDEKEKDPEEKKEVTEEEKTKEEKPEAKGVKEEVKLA

Compound | inhibition (Histone deacetylase 1 [1]) | IC50 (Histone deacetylase 8 [3]) | IC50 (Histone deacetylase 8 [4]) | IC50 (Histone deacetylase 1 [7]) | IC50 [9] | EC50 (Schistosoma mansoni [6]) | Activity (Schistosoma mansoni [2]) | viability at 24 h, 50 µM [5] | Activity (Schistosoma mansoni [6]) | Activity (Schistosoma mansoni [8]) | Activity (Schistosoma mansoni [10]) | IC50 (HEK293) | Activity (Schistosoma mansoni [11]) | Activity (Schistosoma mansoni [12]) | Activity (Schistosoma mansoni [13]) | Activity (Schistosoma mansoni [14]) | Activity (Schistosoma mansoni [15])
CCOc1ccc(C(=O)NO)cc1NC(=O)c1ccc(-c2ccccc2)cc1 |  | 149 nM | 92 nM | 2080 nM | 600 nM |  | 77.9% | 80.3% | Dose-dependent effect | 35.8% |  |  |  |  |  |  | 
O=C(NO)c1cccc(NCc2ccccc2)c1 | 41.4% | 143 nM | 1080 nM |  |  |  |  |  |  |  |  |  |  |  |  |  | 
COc1ccc(C(=O)NO)cc1NC(=O)c1ccc(-c2ccccc2)cc1 |  |  |  |  |  | 16100 nM | 64.8% | 12.3% | Dose-dependent effect | 33.4% | Active | 199000 nM | Active | 90% | inactive | 80% | Active
O=C(NO)c1ccc(C(F)(F)F)c(NC(=O)c2ccccc2)c1 |  | 342 nM | 140 nM | 2400 nM | 140 nM |  | 99.9% | 96% |  | 77.4% |  |  |  |  |  |  | 
O=C(NO)c1ccc(Cl)c(NC(=O)c2cccc(OCc3ccccc3)c2)c1 |  | 214 nM | 378 nM | 9400 nM | 1500 nM |  | 73.8% | 74.4% |  | 68.6% |  |  |  |  |  |  | 
Cc1ccc(C(=O)NO)cc1NC(=O)c1ccccc1 |  | 204 nM | 116 nM | 8400 nM | 900 nM |  | 82.9% | 71.2% |  | 72.4% |  |  |  |  |  |  | 
O=C(NO)c1ccc(Cl)c(NC(=O)c2cccc(Oc3ccccc3)c2)c1 |  | 449 nM | 396 nM | 6400 nM | 300 nM |  | 62.9% | 62% |  | 55% |  |  |  |  |  |  | 
COc1ccc(C(=O)Nc2cc(C(=O)NO)ccc2Cl)cc1 |  | 236 nM | 147 nM | 4100 nM | 130 nM |  | 63.2% | 62.5% |  | 60.7% |  |  |  |  |  |  | 

The remaining molecules from weak to strong by IC50 (Histone deacetylase 8 [3]), led by results:

inhibition (Histone deacetylase 1 [1]) | IC50 (Histone deacetylase 8 [3]) | IC50 (Histone deacetylase 8 [4]) | IC50 (Histone deacetylase 1 [7]) | IC50 [9] | EC50 (Schistosoma mansoni [6]) | Compound | Activity (Schistosoma mansoni [2]) | viability at 24 h, 50 µM [5] | Activity (Schistosoma mansoni [6]) | Activity (Schistosoma mansoni [8]) | Activity (Schistosoma mansoni [10]) | IC50 (HEK293) | Activity (Schistosoma mansoni [11]) | Activity (Schistosoma mansoni [12]) | Activity (Schistosoma mansoni [13]) | Activity (Schistosoma mansoni [14]) | Activity (Schistosoma mansoni [15])
49.5% | 104 nM | 600 nM |  |  |  | Cc1ccc(C(=O)NO)cc1NC1CCCCC1 | 84.3% | 70.2% |  |  |  |  |  |  |  |  | 
 | 88.3 nM | 190 nM | 2300 nM | 2500 nM |  | COc1ccc(C(=O)NO)cc1NC(=O)c1ccccc1 | 77.4% | 67.3% |  | 74.8% |  |  |  |  |  |  | 
37.4% | 70.2 nM | 1580 nM |  |  |  | CN(C)c1cccc(C(=O)NO)c1 | 92.6% | 92.7% |  |  |  |  |  |  |  |  | 
 | 19.8 nM | 485 nM | 20000 nM | 2400 nM |  | COc1ccc(C(=O)NO)cc1S(=O)(=O)Nc1ccc(C)cc1 | 77.7% | 80.2% |  | 73.8% |  |  |  |  |  |  | 
